Measurements as given in ChEMBL document CHEMBL2062420, “Triazole Appending Agent (TAAG): A New Synthon for Preparing Iodine-Based Molecular Imaging and Radiotherapy Agents” (ACS Med Chem Lett, 2012).

Assays:
[1] = Lipophilicity, log D of the compound at pH 7.4; assay type: physicochemical; details: buffer
[2] = Drug uptake in NCr nude mouse tumor xenografted with human LNCAP cells at 0.63 MBq, iv measured 23 hrs post injection by gamma counting; assay type: ADME, organism-based, Neoplasm; details: in vivo
Thyroid gland [3] = assay: Drug uptake in NCr nude mouse thyroid xenografted with human LNCAP cells at 0.63 MBq, iv measured 23 hrs post injection by gamma counting; assay type: ADME, organism-based; details: in vivo
[4] = Drug uptake in NCr nude mouse tumor xenografted with human LNCAP cells at 37 MBq, iv measured 2 hrs post injection by gamma counting; assay type: ADME, organism-based, Neoplasm; details: in vivo
Outline: (§1)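 Male NCr nude mice bearing LNCap tumours (PSMA-expressing) received 37 MBq of the radioiodinated PSMA-TAAG conjugate via the tail vein. Distribution was followed by scintigraphic imaging at 2 h and 24 h post-injection, with a fused scintigraphic-CT image taken at 23 h.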

[5] = Drug uptake in NCr nude mouse tumor xenografted with human LNCAP cells at 0.63 MBq, iv measured 1 hrs post injection by gamma counting; assay type: ADME, organism-based, Neoplasm; details: in vivo
Urinary bladder [6] = assay: Drug uptake in NCr nude mouse bladder xenografted with human LNCAP cells at 37 MBq, iv measured 2 hrs post injection by gamma counting; assay type: ADME, organism-based; details: in vivo; outline: as §1
Thyroid gland [7] = assay: Drug uptake in NCr nude mouse thyroid xenografted with human LNCAP cells at 37 MBq, iv measured 24 hrs post injection by gamma counting; assay type: ADME, organism-based; details: in vivo; outline: as §1
Kidney [8] = assay: Drug uptake in NCr nude mouse kidney xenografted with human LNCAP cells at 37 MBq, iv measured 2 hrs post injection by gamma counting; assay type: ADME, organism-based; details: in vivo; outline: as §1
[9] = Drug uptake in NCr nude mouse tumor xenografted with human LNCAP cells measured 1 hr post injection in presence of PSMA inhibition PMPA; assay type: ADME, Neoplasm; details: tumor (human LNCaP xenograft), with PMPA (PSMA inhibitor), amount not stated, read-out: Drug uptake
[10] = Drug uptake in NCr nude mouse tumor xenografted with human LNCAP cells at 37 MBq, iv measured 24 hrs post injection by gamma counting; assay type: ADME, organism-based, Neoplasm; details: in vivo; outline: as §1
Stomach = assay: Biodistribution in Balb/c mouse stomach at 1.37 MBq, iv up to 30 mins by gamma counter; assay type: ADME, organism-based; details: in vivo, 0.5 h
Mus musculus [11] = assay: Biodistribution in Balb/c mouse skeletal muscle at 1.37 MBq, iv up to 30 mins by gamma counter; assay type: ADME, organism-based, Muscle tissue; details: in vivo, 0.5 h
Thyroid gland [12] = assay: Biodistribution in Balb/c mouse thyroid at 1.37 MBq, iv up to 30 mins by gamma counter; assay type: ADME, organism-based; details: in vivo, 0.5 h
Lung = assay: Biodistribution in Balb/c mouse lungs at 1.37 MBq, iv up to 30 mins by gamma counter; assay type: ADME, organism-based; details: in vivo, 0.5 h
Liver = assay: Biodistribution in Balb/c mouse liver at 1.37 MBq, iv up to 30 mins by gamma counter; assay type: ADME, organism-based; details: in vivo, 0.5 h
[13] = Stability in PBS at pH 7.4 assessed as deiodination of compound after 48 hrs; assay type: physicochemical; details: buffer, pH 7.4, 48 h
Spleen = assay: Biodistribution in Balb/c mouse spleen at 1.37 MBq, iv up to 30 mins by gamma counter; assay type: ADME, organism-based; details: in vivo, 0.5 h
Blood = assay: Biodistribution in Balb/c mouse blood at 1.37 MBq, iv up to 30 mins by gamma counter; assay type: ADME, organism-based; details: in vivo, 0.5 h
Bone = assay: Biodistribution in Balb/c mouse bone at 1.37 MBq, iv up to 30 mins by gamma counter; assay type: ADME, organism-based, Bone element; details: in vivo, 0.5 h
Brain = assay: Biodistribution in Balb/c mouse brain at 1.37 MBq, iv up to 30 mins by gamma counter; assay type: ADME, organism-based; details: in vivo, 0.5 h
Mus musculus [14] = assay: Biodistribution in Balb/c mouse small intestine at 1.37 MBq, iv up to 30 mins by gamma counter; assay type: ADME, organism-based; details: in vivo, 0.5 h
Heart = assay: Biodistribution in Balb/c mouse heart at 1.37 MBq, iv up to 30 mins by gamma counter; assay type: ADME, organism-based; details: in vivo, 0.5 h
[15] = Stability of the compound in PBS at pH 7.4 after 48 hrs; assay type: physicochemical; details: buffer, pH 7.4, 48 h
Mus musculus [16] = assay: Biodistribution in Balb/c mouse large intestine at 1.37 MBq, iv up to 30 mins by gamma counter; assay type: ADME, organism-based; details: in vivo, 0.5 h
Kidney [17] = assay: Biodistribution in Balb/c mouse kidneys at 1.37 MBq, iv up to 30 mins by gamma counter; assay type: ADME, organism-based; details: in vivo, 0.5 h
Mus musculus [18] = assay: Biodistribution in Balb/c mouse adrenals at 1.37 MBq, iv up to 30 mins by gamma counter; assay type: ADME, organism-based, Adrenal tissue; details: in vivo, 0.5 h
Urinary bladder [19] = assay: Biodistribution in Balb/c mouse bladder at 1.37 MBq, iv up to 30 mins by gamma counter; assay type: ADME, organism-based; details: in vivo, 0.5 h

SMILES: O=C(O)c1ccc(I)cc1
- logD [1]: 0.07

SMILES: O=C(O)CC[C@H](NC(=O)N[C@@H](CCCCNC(=O)Cn1cc([123I])nn1)C(=O)O)C(=O)O
- Drug uptake [2]: 15 % ID/g
- Drug uptake (Thyroid gland [3]): 10 % ID/g
- Drug uptake [4]: Active
- Drug uptake [5]: 20 % ID/g
- logD [1]: -3.23
- Drug uptake (Urinary bladder [6]): Active
- Drug uptake (Thyroid gland [7]): Active
- Drug uptake (Kidney [8]): Active
- tissue uptake at 1 h [9]: < 2 %ID/g
- Drug uptake [10]: Active

SMILES: O=C(O)Cn1cc([123I])nn1
- Drug uptake (Stomach): Not Active
- Drug uptake (Mus musculus [11]): Not Active
- Drug uptake (Thyroid gland [12]): Not Active
- Drug uptake (Lung): Not Active
- Drug uptake (Liver): Not Active
- Stability [13]: Stable
- logD [1]: -2.58
- Drug uptake (Spleen): Not Active
- Drug uptake (Blood): Not Active
- Drug uptake (Bone): Not Active
- Drug uptake (Brain): Not Active
- Drug uptake (Mus musculus [14]): Not Active
- Drug uptake (Heart): Not Active
- Stability [15]: Stable
- Drug uptake (Mus musculus [16]): Not Active
- Drug uptake (Kidney [17]): Not Active
- Drug uptake (Mus musculus [18]): Not Active
- Drug uptake (Urinary bladder [19]): Active
